# According to ChEMBL document CHEMBL1138856, “Synthesis and anti-human immunodeficiency virus activity of 4'-branched (+/-)-4'-thiostavudines” (J Med Chem, 2006):
# pEC50: −log10 of the molar value.
# What was measured:
# [1] = tested on: Human immunodeficiency virus 1; assay: Antiviral activity against HIV1 3B in MT4 cells by MTT assay; assay type: functional, organism-based
# [2] = Cytotoxicity against MT4 cells MTT assay; assay type: cell-based; settings: human
# How it was run: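 Mock-infected MT-4 cells were cultured with various compound concentrations in parallel with the antiviral assay (4 days, 37 °C). Viability was read by MTT. The value is the concentration reducing viability by 50%.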
# [3] = Human immunodeficiency virus 1, 3B, MT4
SMILES,pEC50 ([1]; mt4),"pEC50 [1, 3]",CC50 [2]
C#C[C@@]1(CO)C=C[C@H](n2cc(C)c(=O)[nH]c2=O)S1 (racemic),6.13,,
Cc1cn([C@H]2C=CC(CO)(CO)S2)c(=O)[nH]c1=O (racemic),,< 4.00,> 100 µM
COC(=O)[C@@]1(CO)C=C[C@H](n2cc(C)c(=O)[nH]c2=O)S1 (racemic),,< 4.00,> 100 µM
Cc1cn([C@H]2C=C[C@@](C#N)(CO)S2)c(=O)[nH]c1=O (racemic),,5.12,> 100 µM
Cc1cn([C@H]2C=C[C@](CO)(C(N)=O)S2)c(=O)[nH]c1=O (racemic),,< 4.00,> 100 µM
C=C[C@@]1(CO)C=C[C@H](n2cc(C)c(=O)[nH]c2=O)S1 (racemic),,< 4.00,> 100 µM
C#C[C@@]1(CO)C=C[C@H](n2cc(C)c(=O)[nH]c2=O)S1 (stereo in doubt; (+)-29),< 4.70,,> 100 µM
C#C[C@@]1(CO)C=C[C@H](n2cc(C)c(=O)[nH]c2=O)S1 (stereo in doubt; (-)-29),6.43,,
C#C[C@@]1(CO)C=C[C@H](n2cc(C)c(=O)[nH]c2=O)O1 [CENSAVUDINE],,7.22,> 100 µM
Cc1cn([C@H]2C=C[C@@H](CO)O2)c(=O)[nH]c1=O [STAVUDINE],,6.29,> 100 µM
